# Screening data deposited in PubChem by several laboratories.
# Sampled rows, rich in hits. Any-hit rate of the full collection: about 2.5%.
# NTR1 ag = agonists of human NTR1, primary screen, imaging, U2OS cells, beta-arrestin-GFP, high content; AID 493036, 2011; hit rate 0.17% among 330,000; NTR1-U2OS beta-arrestin-GFP spot imaging, agonist mode; activation, % at 20 µM;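 active = activation at or above 40% of the spot to cytoplasm intensity ratio, with at least 20 cells analyzed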;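 also: 0% = DMSO without peptide and 100% = 100 nM NTR1 peptide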
# MC4R antag cAMP = MC4R antagonists of cAMP signaling, primary screen, cell-based, TR-FRET, antagonist arm of biased-ligand search. hit rate 0.48% among 360,000. MC4R-expressing cells, MTII-stimulated cAMP, LANCE TR-FRET. Melanocortin receptor 4 (Homo sapiens), P32245. AID 540295, 2011. inhibition, % at 6.5 µM;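 active = inhibition above its plate's cutoff, the mean of tested wells on that plate plus 3 SD, cut at about 29% in these data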;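 also: 0% = Melanotan II alone and 100% = Melanotan II plus saturating MCL0020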
# Target sequence (P32245 whole entry, looked up): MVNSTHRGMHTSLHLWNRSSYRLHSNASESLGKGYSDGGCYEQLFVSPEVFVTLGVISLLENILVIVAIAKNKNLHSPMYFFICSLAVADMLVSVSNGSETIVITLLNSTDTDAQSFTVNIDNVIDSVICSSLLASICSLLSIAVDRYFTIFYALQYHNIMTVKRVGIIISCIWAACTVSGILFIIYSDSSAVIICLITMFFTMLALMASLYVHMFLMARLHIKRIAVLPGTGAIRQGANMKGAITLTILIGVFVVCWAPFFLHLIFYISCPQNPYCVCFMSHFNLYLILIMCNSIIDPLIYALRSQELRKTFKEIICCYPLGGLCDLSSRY
#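 Material: human MC4R-expressing U2OS cells. Probe or stimulus: Melanotan II challenge. Dosing: 6.5 µM single dose. Times: 30-min compound, 1-h challenge, 1-h detection, room temperature. Technique: TR-FRET with Eu-cAMP and labeled anti-cAMP, 671 nm. Replication: singlicate.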
# PG9 Ab binder = binders of HIV-1 gp120 antibody PG9, primary screen, biochemical, TR-FRET. inhibition, % at 6.7 µM. hit rate 0.43% among 360,000. HIV-1 gp120 / PG9 antibody interaction. TR-FRET gp120-PG9 antibody binding; in the data active = inhibition above about 8.5%
# Rev-erbA mod = modulators of Rev-erb alpha DNA binding, primary screen, biochemical, FITC-DNA, fluorescence polarization, uHTS; Nuclear receptor subfamily 1 group D member 1 (Homo sapiens), P20393; Rev-erbα–FITC-DNA binding, 90 min; activity, % at 10 µM; hit rate 0.79% among 370,000; AID 1259318, 2017;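 active = activity above about 14%, limit read from the data; passing the limit was not always enough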;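 also: 0% = DMSO wells with 35 nM protein and 100% = DMSO wells with 750 nM protein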
# MC4R ag barr = MC4R agonists recruiting beta-arrestin, primary screen, cell-based, luminescence, agonist arm of biased-ligand search. activation, % at 8.9 µM. Melanocortin receptor 4 (Homo sapiens), P32245. hit rate 0.98% among 360,000. U2OS MC4R beta-arrestin complementation; percent of melanotan II response, DMSO zero;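 active = activation above a per-plate cutoff, the mean activation of sample wells on that plate plus 3 SD, cut at about 8% in these data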
# Rev-erbA confirm = modulators of Rev-erb alpha DNA binding, confirmation, biochemical, FITC-DNA, fluorescence polarization, single point; shares compounds with Rev-erbA mod; 90 min; hit rate 61% among 3,000; activation, % at 25 µM;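 active = activation at or above a set limit, or at least 3 SD above the negative control mean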;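 also: 0% = 35 nM protein with DMSO and 100% = 750 nM protein high control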
# RORg DNA counter = modulation of RORgamma DNA binding, dose response, counter-screen for Rev-erb alpha modulator project, biochemical, fluorescence polarization, FITC-DNA | shares compounds with Rev-erbA mod | purified RORgamma protein-FITC-DNA binding | IC50, µM | hit rate 8% among 910 | AID 1259320, 2017;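 active = Compounds whose fitted half-maximal concentration for disrupting protein-DNA binding is below 10 micromolar; the record names Rev-erb in its text, so the target is in doubt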
# An asterisk follows results filed as active; i = inactive; . = no result given.
SMILES,NTR1 ag,MC4R antag cAMP,PG9 Ab binder,Rev-erbA mod,MC4R ag barr,Rev-erbA confirm,others
O=C(NC1CCCC1)C1(C(=O)C2CC2)CC(c2ccccc2C(F)(F)F)=NO1 (stereo not drawn),.,.,.,4,.,.,
CCCCCCOc1ccc(C(CC(=O)O)C(N)=O)cc1 (stereo not drawn),0,1,-2,0,0,.,
Cc1occc1C(=O)Nc1nccs1,-2,6,-1,-1,-2,.,
COc1ccc(-c2cc(C(F)(F)F)n3ncc(C(=O)NCC4CCCO4)c3n2)cc1OC (stereo not drawn),5,6,0,28*,3,31*,
CC(=O)[C@@]12O[C@](C)(c3ccccc3)O[C@@H]1CC1C3CCC4=CC(=O)CC[C@]4(C)C3CC[C@@]12C (stereo partly drawn),.,.,.,2,.,.,
NS(=O)(=O)c1ccc(CCn2c(=S)[nH]c3ccc(F)cc3c2=O)cc1,0,20,37*,58*,0,40*,RORg DNA counter=>40
Cc1cc(-c2csc3nc[nH]c(=S)c23)cc(C)c1C,18,13,0,61*,-3,62*,RORg DNA counter=>40
Cc1ccc(-n2nc(C)c3c(-c4cccs4)c(C#N)c(N)nc32)cc1,13,15,0,60*,-1,30*,
CC(Nc1c([N+](=O)[O-])c(=O)oc2ccccc12)C(Cl)c1ccccc1 (stereo not drawn),0,4,2,6,0,.,
CCN(CC)c1ccc2cc(-c3nc(-c4ccc(OC)cc4)cs3)c(=O)oc2c1,-6,.,0,40*,.,29*,
N#Cc1ccc(C23CC4(C2)[C@H](CN(Cc2cccnc2)[C@@H]4c2ccccc2)C3c2ccccc2)cc1 (stereo partly drawn),1,4,0,23*,-1,29*,
COc1ccc(C(C)=O)cc1CSc1nc2ccccc2c(=O)n1-c1ccccc1C,10,-43,2,3,-1,.,
COc1cc(OC)cc(-c2c(Sc3ccccc3)c3cc(-c4ccc(SC)cc4)ccc3n2C)c1,.,.,2,29*,.,35*,RORg DNA counter=>40
COc1ccc(NC(=O)/C=C/c2ccccc2)c([N+](=O)[O-])c1,1,-13,0,5,3,.,
O=C(Nc1nc(-c2cc3ccccc3oc2=O)cs1)c1ccc(Br)o1,4,8,0,54*,4,31*,
CCOC(=O)c1c(-c2ccc(C)s2)csc1NC(=O)c1cccs1,6,0,-1,50*,-1,25*,
CCOC(=O)c1c(-c2cccs2)csc1NC(C)=O,2,-3,1,4,-1,.,
C/C=C(/C(=C/C)c1ccc(O)cc1)c1ccc(O)cc1,4,-1,-2,31*,7,40*,RORg DNA counter=>40
CC(C)Cc1nc2sc3c(SCC(N)=O)ncnc3c2c2c1CCC2,7,18,0,369*,-1,568*,RORg DNA counter=i
COc1ccc(-c2cc3nc(C)cc(C)n3n2)cc1,-4,0,0,-14,-1,.,
C=CCn1c(SCCNC(C)=O)nc2cc(-c3ccccc3)sc2c1=O,-1,14,1,49*,1,54*,RORg DNA counter=>40
COCCCNC(=O)[C@@H](Cc1ccccc1)NC(=O)[C@H]1O[C@@H](n2ccc(=O)[nH]c2=O)[C@H](O)[C@@H]1O,.,.,-1,0,.,.,
CC1CCN(S(=O)(=O)c2ccc3c(c2)c(=O)c(C(=O)NCc2cccs2)cn3C)CC1,0,6,0,29*,-1,10,
CC1(C)Cc2c(sc3c2c(N)nc(=S)n3Cc2ccccc2)CO1,-1,.,-3,111*,.,36*,RORg DNA counter=>40
COc1ccc(CNC(=O)CN(C(=O)c2snc(C(N)=O)c2N)c2ccc(F)cc2)cc1,-1,0,-2,-4,-3,.,
SMILES,NTR1 ag,MC4R antag cAMP,PG9 Ab binder,Rev-erbA mod,MC4R ag barr,Rev-erbA confirm,others
Cc1ccc(NC(=O)OC2CC3CC2[C@H]2CCCCN2[C@H]3C)cc1 (stereo partly drawn),.,.,.,6,.,.,
O=C(Nc1ccccc1)N1CCC(O)(c2cccc(C(F)(F)F)c2)CC1,1,-1,-1,1,2,.,
C[C@H](CCC(=O)N(c1ccccc1)c1ccccc1)CC1CCCCC1,.,.,.,7,.,.,
CS(=O)(=O)N[C@@H]1C[C@@H]2O[C@@H](CO)CC[C@@H]2O[C@@H]1CCc1ccc(-c2ccccc2F)cc1,.,.,.,5,.,.,
COCCn1c(=S)[nH]c2cc(C(=O)NCc3ccc(F)cc3)ccc2c1=O,.,7,1,-7,-1,.,
COc1ccccc1-c1nc(SCC(=O)Nc2cc(C)on2)c2c(=O)n(C)c(=O)n(C)c2n1,4,23,0,72*,-2,60*,RORg DNA counter=i
Cc1c(C(=O)O)cnc2cc(-c3ccc(Cl)cc3)nn12,-1,2,0,-7,0,.,
O=c1oc(C2(O)CCCCC2)cc2ccc(-c3ccc4[nH]ccc4c3)cc12,-3,11,-5,22*,3,11,
CCN1C(=O)/C(=C/C=C2/SCCN2C)SC1=S,-1,-2,-8,78*,1,148*,RORg DNA counter=i
Cc1ccc(CNc2nc3ccccc3n3nnnc23)cc1,-1,-8,2,115*,1,71*,RORg DNA counter=>40
Cc1onc(C(=O)N2CCN(C(c3ccccc3)c3ccccc3)CC2)c1Br,.,.,.,0,.,.,
COC(=O)CCC(=O)N1C2=NC3=C(C(=O)N(Cc4ccc5c(c4)OCO5)C3=O)C3N(C)c4ccccc4[C@]23C[C@H]1CO (stereo partly drawn),.,.,.,1,.,.,
O=C1C(=O)N(CCN2CCOCC2)C(c2ccc(Cl)c(Cl)c2)/C1=C(/O)c1ccc2c(c1)OCO2 (stereo not drawn),0,0,6,5,0,.,
O=C(NCC1CCCO1)c1cn(Cc2ccccc2)nc1-c1ccccc1 (stereo not drawn),6,8,1,27*,-1,-5,
CCOc1ccc(CCNC(=O)c2ccc3[nH]ccc3c2)cc1OCC,.,.,.,-7,.,.,
O=C(NCc1ccc(-c2nc3ccccc3s2)cc1)c1ccc(Br)o1,0,3,-5,21*,2,13,
